Assay results: ChEMBL document CHEMBL1671618, “Functional cloning and characterization of the multidrug efflux pumps NorM from Neisseria gonorrhoeae and YdhE from Escherichia coli” (Antimicrob Agents Chemother, 2008)
pKd: −log10 of the molar value. Values after ≈ are worked out from the molar mass of the structure shown. Active and inactive are the calls of the source. The rule behind the calls is not given here.

Experiments:
Escherichia coli [1] = experiment: Antimicrobial activity against AcrAB-deficient Escherichia coli AG100AX harboring pBADomeganorM plasmid containing Neisseria gonorrhoeae multidrug efflux pump NorM after 18 to 24 hrs by two fold dilution method; format: functional
Escherichia coli [2] = experiment: Antimicrobial activity against AcrAB-deficient Escherichia coli AG100AX harboring pBAD plasmid after 18 to 24 hrs by two fold dilution method; format: functional
How it was run: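 Twofold agar dilution on LB agar containing the antimicrobial, inoculum 10⁴ CFU/spot. Growth was scored after 18–24 h at 37°C, and each MIC determination was repeated at least four times.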

Escherichia coli [3] = experiment: Antimicrobial activity against AcrAB-deficient Escherichia coli AG100AX harboring pBADomegaydhE plasmid containing Escherichia coli multidrug efflux pump YdhE after 18 to 24 hrs by two fold dilution method; format: functional
[4] = target: T1, Multidrug resistance protein MdtK (Escherichia coli (strain K12), UniProt P37340); experiment: Binding affinity to Escherichia coli K-12 multidrug efflux protein YdhE […] in presence of 0.02% DDM surfactant by fluorescence polarization assay
T1 sequence (P37340 whole entry): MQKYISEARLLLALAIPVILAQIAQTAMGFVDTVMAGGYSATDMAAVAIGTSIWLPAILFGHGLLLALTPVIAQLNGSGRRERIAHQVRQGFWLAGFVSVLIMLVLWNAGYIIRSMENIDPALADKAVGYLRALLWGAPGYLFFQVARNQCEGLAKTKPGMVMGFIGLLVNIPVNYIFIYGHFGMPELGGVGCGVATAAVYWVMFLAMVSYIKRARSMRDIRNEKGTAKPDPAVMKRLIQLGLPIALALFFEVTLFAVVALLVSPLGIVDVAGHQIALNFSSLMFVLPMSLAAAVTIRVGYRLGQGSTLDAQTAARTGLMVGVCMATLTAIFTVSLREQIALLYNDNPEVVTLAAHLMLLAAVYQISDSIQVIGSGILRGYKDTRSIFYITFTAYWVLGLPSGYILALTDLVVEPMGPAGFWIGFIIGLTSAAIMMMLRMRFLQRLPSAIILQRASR

Neisseria gonorrhoeae [5] = experiment: Activity of Neisseria gonorrhoeae FA19 multidrug efflux protein NorM expressed in Escherichia coli AG100AX assessed as reduction in compound accumulation in presence of 100 mM NaCl by fluorimetric assay
How it was run: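 Arabinose-induced (0.01%) AG100AX cells at OD600 1.0 were held in 0.1 M Tris-HCl pH 7.0 with ethidium bromide (20 μg/ml final), then 100 mM NaCl, or KCl for comparison, was added. At each time point a 1-ml sample was centrifuged at 4°C and washed, and fluorescence read at ex 500/em 580 nm.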

[6] = Binding affinity to Neisseria gonorrhoeae FA19 multidrug efflux protein NorM expressed in Escherichia coli AG100AX in presence of 0.02% DDM surfactant by fluorescence polarization assay
Neisseria gonorrhoeae [7] = experiment: Activity of Neisseria gonorrhoeae FA19 multidrug efflux protein NorM expressed in Escherichia coli AG100AX assessed as reduction in compound accumulation by fluorimetric assay
How it was run: (§1)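 AG100AX cells carrying the pBAD-based plasmid were grown in LB with 0.01% L-arabinose at 37°C to OD600 1.0, washed, and resuspended to OD600 1.0 in 0.1 M Tris-HCl pH 7.0. Norfloxacin (100 μM final) or ethidium bromide (20 μg/ml final) was added and samples taken over time. CCCP (100 μM final) was added at 15 min. After a further 15 min, CCCP was removed and cells re-energized with 0.4% glucose. Maximum fluorescence was normalized to 100%.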

[8] = target: T2, Multidrug resistance protein MdtK (Escherichia coli (strain K12)) (UniProt P37340); experiment: Activity of Escherichia coli K-12 multidrug efflux protein YdhE expressed in Escherichia coli AG100AX assessed as reduction in compound accumulation by fluorimetric assay; how it was run: as §1
T2 sequence (whole entry): T1 sequence (P37340 whole entry)

Neisseria gonorrhoeae [9] = experiment: Inhibition of Neisseria gonorrhoeae FA19 multidrug efflux protein NorM expressed in Escherichia coli AG100AX assessed as increase in ethidium bromide accumulation at 100 uM after 15 mins by fluorimetric assay; how it was run: as §1
[10] = target: T2, Multidrug resistance protein MdtK (Escherichia coli (strain K12)); experiment: Inhibition of Escherichia coli K-12 multidrug efflux protein YdhE expressed in Escherichia coli AG100AX assessed as assessed as increase in Norfloxacin accumulation at 100 uM after 15 mins by fluorimetric assay; how it was run: as §1
[11] = target: T2, Multidrug resistance protein MdtK (Escherichia coli (strain K12)); experiment: Inhibition of Escherichia coli K-12 multidrug efflux protein YdhE expressed in Escherichia coli AG100AX assessed as assessed as increase in ethidium bromide accumulation at 100 uM after 15 mins by fluorimetric assay; how it was run: as §1
Neisseria gonorrhoeae [12] = experiment: Inhibition of Neisseria gonorrhoeae FA19 multidrug efflux protein NorM expressed in Escherichia coli AG100AX assessed as increase in Norfloxacin accumulation at 100 uM after 15 mins by fluorimetric assay; how it was run: as §1

Compound	MIC (Escherichia coli [1])	MIC (Escherichia coli [2])	MIC (Escherichia coli [3])	also measured
GENTAMICIN	2.5 mg/L	2.5 mg/L	2.5 mg/L	–
[Cl-].c1ccc([P+](c2ccccc2)(c2ccccc2)c2ccccc2)cc1 [TETRAPHENYLPHOSPHONIUM CHLORIDE]	25 mg/L	12.5 mg/L	25 mg/L	–
CN(C)[C@@H]1C(O)=C(C(N)=O)C(=O)[C@@]2(O)C(O)=C3C(=O)c4c(O)cccc4[C@@](C)(O)[C@H]3C[C@@H]12 [TETRACYCLINE]	1.25 mg/L (≈ 2.81 µM)	1.25 mg/L (≈ 2.81 µM)	1.25 mg/L (≈ 2.81 µM)	–
O=C(N[C@H](CO)[C@H](O)c1ccc([N+](=O)[O-])cc1)C(Cl)Cl [CHLORAMPHENICOL]	0.625 mg/L (≈ 1.93 µM)	0.625 mg/L (≈ 1.93 µM)	0.625 mg/L (≈ 1.93 µM)	–
CC[n+]1c(-c2ccccc2)c2cc(N)ccc2c2ccc(N)cc21.[Br-] [HOMIDIUM BROMIDE]	15.6 mg/L	7.81 mg/L	15.6 mg/L	pKd [4]: 5.01; Activity (Neisseria gonorrhoeae [5]): Active; pKd [6]: 4.91; Activity (Neisseria gonorrhoeae [7]): Active; Activity [8]: Active
CCn1cc(C(=O)O)c(=O)c2cc(F)c(N3CCNCC3)cc21 [NORFLOXACIN]	0.032 mg/L (≈ 0.1 µM)	0.008 mg/L (≈ 0.0251 µM)	0.016 mg/L (≈ 0.0501 µM)	pKd [4]: 4.01; Activity (Neisseria gonorrhoeae [5]): Active; pKd [6]: 3.90
CCn1cc(C(=O)O)c(=O)c2ccc(C)nc21 [NALIDIXIC ACID]	0.625 mg/L (≈ 2.69 µM)	0.625 mg/L (≈ 2.69 µM)	0.625 mg/L (≈ 2.69 µM)	–
CN(C)c1ccc(C(=C2C=CC(=[N+](C)C)C=C2)c2ccc(N(C)C)cc2)cc1.[Cl-] [GENTIAN VIOLET]	2.5 mg/L	0.625 mg/L	2.5 mg/L	–
CN[C@H](CC(C)C)C(=O)N[C@H]1C(=O)N[C@@H](CC(N)=O)C(=O)N[C@H]2C(=O)N[C@H]3C(=O)N[C@H](C(=O)N[C@H](C(=O)O)c4cc(O)cc(O)c4-c4cc3ccc4O)[C@H](O)c3ccc(c(Cl)c3)Oc3cc2cc(c3O[C@@H]2O[C@H](CO)[C@@H](O)[C@H](O)[C@H]2O[C@H]2C[C@](C)(N)[C@H](O)[C@H](C)O2)Oc2ccc(cc2Cl)[C@H]1O [VANCOMYCIN]	250 mg/L (≈ 173 µM)	250 mg/L (≈ 173 µM)	250 mg/L (≈ 173 µM)	–
CCn1cc(C(=O)O)c(=O)c2cc(F)c(N3CCNCC3)nc21 [ENOXACIN]	0.063 mg/L (≈ 0.197 µM)	0.031 mg/L (≈ 0.0968 µM)	0.063 mg/L (≈ 0.197 µM)	–
CO[C@@H]1[C@@H](OC(N)=O)[C@@H](O)[C@H](Oc2ccc3c(O)c(NC(=O)c4ccc(O)c(CC=C(C)C)c4)c(=O)oc3c2C)OC1(C)C [NOVOBIOCIN]	3.12 mg/L (≈ 5.1 µM)	1.56 mg/L (≈ 2.55 µM)	3.12 mg/L (≈ 5.1 µM)	–
COc1ccc2cc3[n+](cc2c1OC)CCc1cc2c(cc1-3)OCO2.[Cl-] [BERBERINE CHLORIDE]	250 mg/L	31.2 mg/L	250 mg/L	–
Nc1ccc2cc3ccc(N)cc3nc2c1 [PROFLAVINE]	12.5 mg/L (≈ 59.7 µM)	6.25 mg/L (≈ 29.9 µM)	12.5 mg/L (≈ 59.7 µM)	–
COc1cccc2c1C(=O)c1c(O)c3c(c(O)c1C2=O)C[C@@](O)(C(=O)CO)C[C@@H]3O[C@H]1C[C@H](N)[C@H](O)[C@H](C)O1 [DOXORUBICIN]	6.25 mg/L (≈ 11.5 µM)	1.56 mg/L (≈ 2.87 µM)	6.25 mg/L (≈ 11.5 µM)	–
O=C(O)c1cn(C2CC2)c2cc(N3CCNCC3)c(F)cc2c1=O [CIPROFLOXACIN]	–	–	–	pKd [4]: 4.04; pKd [6]: 3.92; Activity (Neisseria gonorrhoeae [7]): Active; Activity [8]: Active
N#CC(C#N)=NNc1cccc(Cl)c1 [CARBONYL CYANIDE M-CHLOROPHENYLHYDRAZONE]	6.25 mg/L (≈ 30.5 µM)	6.25 mg/L (≈ 30.5 µM)	6.25 mg/L (≈ 30.5 µM)	inhibition (Neisseria gonorrhoeae [9]): Active; inhibition [10]: Active; inhibition [11]: Active; inhibition (Neisseria gonorrhoeae [12]): Active
C[n+]1ccc(-c2cc[n+](C)cc2)cc1.[Cl-].[Cl-] [PARAQUAT DICHLORIDE]	156 mg/L	156 mg/L	156 mg/L	–
CN(C)c1ccc(O)c2c1C[C@H]1C[C@H]3[C@H](N(C)C)C(O)=C(C(N)=O)C(=O)[C@@]3(O)C(O)=C1C2=O [MINOCYCLINE]	0.625 mg/L (≈ 1.37 µM)	0.625 mg/L (≈ 1.37 µM)	0.625 mg/L (≈ 1.37 µM)	–
CN[C@@H]1[C@H](O[C@H]2[C@H](O[C@H]3[C@H](O)[C@@H](O)[C@H](N=C(N)N)[C@@H](O)[C@@H]3N=C(N)N)O[C@@H](C)[C@]2(O)C=O)O[C@@H](CO)[C@H](O)[C@H]1O [STREPTOMYCIN]	> 50000 mg/L	> 50000 mg/L	> 50000 mg/L	–
CCn1cc(C(=O)O)c(=O)c2cc(F)c(N3CCNC(C)C3)c(F)c21 (stereo not drawn) [LOMEFLOXACIN]	0.032 mg/L (≈ 0.0911 µM)	0.016 mg/L (≈ 0.0455 µM)	0.016 mg/L (≈ 0.0455 µM)	–
